Measurements taken from ChEMBL document CHEMBL1123418, “N-imidazolylchroman-4-ones, N-imidazolyl-1-tetralones, and their alcohols as hypolipemic agents raising high-density lipoproteins” (1986).
Several values for one entry are separate records, joined by “and”; a condition that tells them apart may be missing. Equal entries are not always repeated.

Assays:
Rattus norvegicus [1] = experiment: Percent change in high density lipoproteins cholesterol concentration in serum from hypercholesterolemic rats at dose 50 mg/kg (po); format: functional
Outline: (§1)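 Rats were fed 1.5% cholesterol/0.5% cholic acid diet for 7 days, with compounds given by gavage over the last 4 days as a 0.5% Methocel suspension (0.5 mL/100 g). Rats were fasted overnight, killed on day 8 and bled under light CO₂ anesthesia. HDL was isolated by heparin-MnCl₂ precipitation (8000 rpm, 15 min, 4 °C). Total and HDL cholesterol were measured enzymatically-colorimetrically; % change vs control.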

Rattus norvegicus [2] = experiment: Percent increase in liver weight in rats when administered perorally; format: functional
Rattus norvegicus [3] = experiment: Percent change in total cholesterol concentration in serum from hypercholesterolemic rats at dose 50 mg/kg (po); format: functional
Rattus norvegicus [4] = species on record: Rattus norvegicus; experiment: Compound was tested in vitro for inhibition of Cholesterol biosynthesis in rat liver slices, % inhibition of [14C]acetate incorporation in neutral lipids at 2 e10-4 concentration; format: functional
Outline: (§2)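 Liver slices (250 mg) from fed male rats were incubated in Krebs-Ringer bicarbonate, pH 7.4, with 4 mM [2-¹⁴C]acetate under 95% O₂-5% CO₂. Compounds were tested at a final 2 × 10⁻⁴ M, or 5 × 10⁻⁵ M for one compound. ¹⁴C incorporation into cholesterol and into petroleum-ether-soluble nonsaponifiable neutral lipids gave % inhibition; mean of four determinations.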

Rattus norvegicus [5] = species on record: Rattus norvegicus; experiment: Compound was tested in vitro for inhibition of Cholesterol biosynthesis in rat liver slices, % inhibition of [14C]-acetate incorporation in cholesterol at 2 e10-4 concentration; format: functional; outline: as §2
Rattus norvegicus [6] = experiment: Percent change in total cholesterol concentration in serum from hypercholesterolemic rats at dose 37 mg/kg (po); format: functional
Rattus norvegicus [7] = experiment: Percent change in high density lipoproteins cholesterol concentration in serum from hypercholesterolemic rats at dose 37 mg/kg (po); format: functional; outline: as §1
Rattus norvegicus [8] = experiment: Percent change in high density lipoproteins cholesterol concentration in serum from hypercholesterolemic rats at dose 23 mg/kg (po); format: functional; outline: as §1
Rattus norvegicus [9] = experiment: Percent change in total cholesterol concentration in serum from hypercholesterolemic rats at dose 23 mg/kg (po); format: functional; outline: as §1
Rattus norvegicus [10] = experiment: Percent increase in liver weight in rats when a 50 mg/Kg dose was administered; format: functional
Rattus norvegicus [11] = experiment: Percent change in low density lipoproteins cholesterol concentration in serum from normocholesterolemic rats at dose 50 mg/kg (po)
[12] = Percent change in high density lipoprotein cholesterol
Rattus norvegicus [13] = experiment: Percent change in triglyceride concentration in serum from normocholesterolemic rats at dose 50 mg/kg (po)
[14] = Compound was tested for Hepatic peroxisomal proliferation effect in male rats treated for 7 days at dose 50 mg/kg ratio of % liver weight to % body weight; format: functional
Rattus norvegicus [15] = experiment: Compound was tested for its activity in diet-induced Hypercholesterolemic rats at dose 50 mg/kg after peroral administration carnitine acetyl transferase activity(per mg) of protein; format: functional; details: route oral
Rattus norvegicus [16] = experiment: Compound was tested for its activity in diet-induced Hypercholesterolemic rats at dose 50 mg/kg after peroral administration palmitoyl-CoA oxidation activity(per mg) of protein; format: functional; details: route oral
Rattus norvegicus [17] = experiment: Compound was tested for Hepatic peroxisomal proliferation effect in male rats treated for 7 days at dose 50 mg/kg protein; format: functional
Rattus norvegicus [18] = experiment: Compound was tested for Hepatic peroxisomal proliferation effect in male rats treated for 7 days at dose 50 mg/kg concentration of hepatic proteins(mg/g) in liver; format: functional, organism-based; parameters: dose 50 mg/kg

| SMILES | Change (Rattus norvegicus [1]) [%] | Change (Rattus norvegicus [2]) [%] | Change (Rattus norvegicus [3]) [%] | other results |
| --- | --- | --- | --- | --- |
| O=C1c2cc(Cl)ccc2OCC1n1cccn1 (centres undefined) | 13 | 6 | 35 | – |
| COc1ccc2c(c1)OC(C)C(n1ccnc1)C2=O (centres undefined) | 5 | 2 | 11 | – |
| CC1Oc2c(Br)cc(C(=O)O)cc2C(=O)C1n1ccnc1 (centres undefined) | -11 | 4 | -23 | – |
| CC1Oc2cc(O)c(C(C)(C)C)cc2C(=O)C1n1ccnc1 (centres undefined) | 32 | 9 | -7 | – |
| O=C1c2cc(Br)ccc2OCC1n1ccnc1 (centres undefined) | 144 | 23 | -50 | – |
| O=C1c2cc([N+](=O)[O-])ccc2CCC1n1ccnc1 (centres undefined) | 23 | 5 | -16 | – |
| O=C1c2ccccc2OC(c2cccnc2)C1n1ccnc1 (centres undefined) | 12 | 4 | -4 | – |
| OC1c2cc(Cl)ccc2OCC1n1ccnc1 (trans isomer) | – | 20 | – | Change (Rattus norvegicus [1]; 50 mg/kg): 83%; Change (Rattus norvegicus [3]; 50 mg/kg): -14% |
| CCCCCCCCOC1c2cc(Cl)ccc2OCC1n1ccnc1 (centres undefined) | 18 | – | 42 | – |
| COc1ccc2c(c1)C(=O)C(n1ccnc1)CO2 (centres undefined) | 88 | 20 | -21 | – |
| CC1Cc2ccccc2C(=O)C1n1ccnc1 (centres undefined) | 102 | 26 | -54 | – |
| O=C1c2ccc(-c3ccccc3)cc2OCC1n1ccnc1 (centres undefined) | 118 | 22 | -48 | – |
| COc1ccc2c(c1)OCC(n1ccnc1)C2=O (centres undefined) | -1 | 3 | 11 | – |
| CC1Oc2ccccc2C(=O)C1n1ccnc1 (centres undefined) | 115 | 15 | -67 | – |
| CN(C)c1ccc2c(c1)C(=O)C(n1ccnc1)CC2 (centres undefined) | – | 11 | – | Inhibition (Rattus norvegicus [4]): 0%; Inhibition (Rattus norvegicus [5]): 55%; Change (Rattus norvegicus [6]): -37%; Change (Rattus norvegicus [7]): 69% |
| O=C1c2cc(O)cc(Br)c2OCC1n1ccnc1 (centres undefined) | 1 | -1 | 2 | – |
| Cc1nccn1C1COc2ccc(Cl)cc2C1=O (centres undefined) | 23 | 14 | 39 | – |
| O=C1c2cc(-c3ccccc3)ccc2CCC1n1ccnc1 (centres undefined) | – | 2 | – | Change (Rattus norvegicus [8]): 8%; Change (Rattus norvegicus [9]): 4% |
| OC1c2cc(Cl)ccc2OCC1n1ccnc1 (stereo in doubt; 40) | – | 24 | – | Change (Rattus norvegicus [10]): 24%; Inhibition (Rattus norvegicus [4]): 0%; Change (Rattus norvegicus [11]): -50%; Inhibition (Rattus norvegicus [5]): 0%; Percent change in HDL cholesterol [12]: 123; Change (Rattus norvegicus [13]): -36%; Change (Rattus norvegicus [3]; 50 mg/kg): -42% and -19% |
| CCC1(c2ccccc2)C(=O)NC(=O)NC1=O [PHENOBARBITAL] | – | – | – | Ratio [14]: 4.32%; Activity (Rattus norvegicus [15]): 4.2; Activity (Rattus norvegicus [16]): 1.15; Activity (Rattus norvegicus [17]): 1.92; Concentration (Rattus norvegicus [18]): 40.6 |
| COc1ccc2c(c1)C(O)C(n1ccnc1)CC2 (centres undefined) | 88 | 21 | -24 | – |
| O=C1c2ccc(O)cc2CCC1n1ccnc1 (centres undefined) | 12 | -3 | 30 | – |
